Calls of active or inactive are those of the source. The calls are words filed in the database; no cut-off is given here.

Assay [1] relates to HCT-116. In words: Induction of apoptosis in human HCT-116 cells assessed as viable cells at 2.5 uM incubated for 48 hrs by annexin-V and propidium iodide staining based flow cytometry analysis (reference value: 96.29 %). In kind it is functional. The note with it: read-out: Activity.
Assay [2] deals with HCT-116. In words: Induction of mitochondrial membrane potential loss in human HCT-116 cells assessed as cells with depolarized mitochondria by measuring increase in J-monomer green fluorescence intensity at 0.5 uM incubated for 48 hrs by JC1 staining based flow cytometry analysis (reference value: 12.53 %). In kind it is functional. On the technique in general: In flow cytometry, cells or beads pass a laser one at a time.

For assay [3], the system named is HCT-116. The experiment in a line: Induction of mitochondrial membrane potential loss in human HCT-116 cells assessed as cells with depolarized mitochondria by measuring increase in J-monomer green fluorescence intensity at 1 uM incubated for 48 hrs by JC1 staining based flow cytometry analysis (reference value: 12.53 %). The assay is classed as functional.
The test system of assay [4] is HCT-116. In words: Induction of mitochondrial membrane potential loss in human HCT-116 cells assessed as cells with depolarized mitochondria by measuring increase in J-monomer green fluorescence intensity at 2.5 uM incubated for 48 hrs by JC1 staining based flow cytometry analysis (reference value: 12.53 %). The assay is classed as functional.
For assay [5], the system named is HCT-116. The experiment in a line: Induction of mitochondrial membrane potential loss in human HCT-116 cells assessed as cells with hyperpolarized mitochondria by measuring decrease in J-aggregates red fluorescence intensity at 1 uM incubated for 48 hrs by JC1 staining based flow cytometry analysis (reference value: 86.42 %). The assay is classed as functional. More on the design: scale not given: the % may be the effect or the level left.

Assay [6] concerns HCT-116. In words: Induction of mitochondrial membrane potential loss in human HCT-116 cells assessed as cells with hyperpolarized mitochondria by measuring decrease in J-aggregates red fluorescence intensity at 2.5 uM incubated for 48 hrs by JC1 staining based flow cytometry analysis (reference value: 86.42 %). The assay is classed as functional. More on the design: scale not given: the % may be the effect or the level left.

For assay [7], the system named is HCT-116. The experiment in a line: Induction of apoptosis in human HCT-116 cells assessed as micronuclei formation at 0.5 to 2.5 uM incubated for 48 hrs by DAPI staining based fluorescence microscopic analysis. In kind it is functional, cell-based. The note with it: dose microM 0.5-2.5, time 48.0 hrs. Summed up: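 Nuclear morphology was imaged by fluorescence microscopy using a DAPI filter at 200×; untreated cells served as control.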

Assay [8] relates to HCT-116. In words: Induction of apoptosis in human HCT-116 cells assessed as reduction in green fluorescence intensity at 0.5 to 2.5 uM incubated for 24 hrs by acridine orange staining based microscopic analysis. The assay is classed as functional, cell-based. The note with it: dose microM 0.5-2.5, time 24.0 hrs. The gist of the method: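 HCT-116 cells were incubated at 0.5, 1.0 and 2.5 µM for 24 h and stained with acridine orange. Green fluorescence (excitation 480-490 nm), chromatin distribution and blebbing were inspected microscopically at 200× against untreated controls.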

For assay [9], the system named is HCT-116. In words: Cytotoxicity against human HCT-116 cells assessed as reduction in cell viability at 0.5 to 2.5 uM incubated for 48 hrs by phase contrast microscopy. In kind it is functional, cell-based. The settings on record: dose microM 0.5-2.5, time 48.0 hrs.
In assay [10] the test system is HCT-116. In words: Inhibition of colony formation in human HCT-116 cells incubated for 10 days by crystal violet staining based assay. The assay is classed as functional, cell-based. The settings on record: dose microM 0.25-1, time 10.0 day. Summed up: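 HCT-116 cells exposed in medium to 0.25, 0.5 and 1 μM over 10 days to allow colonies to form. Colonies visualised by crystal violet staining and counted relative to untreated control cells.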

Assay [11] relates to HCT-116. In words: Induction of cell cycle arrest in human HCT-116 cells assessed as G0/G1 phase incubated for 48 hrs by propidium iodide based flow cytometry analysis. The assay is classed as functional. The settings on record: dose microM 0.5-2.5, time 48.0 hrs.
Assay [12] has as its system HCT-116. The experiment in a line: Induction of cell cycle arrest in human HCT-116 cells assessed as G2/M phase at 0.5 uM incubated for 48 hrs by propidium iodide based flow cytometry analysis (reference value: 15.3 %). In kind it is functional.
The subject of assay [13] is HCT-116. The experiment in a line: Induction of cell cycle arrest in human HCT-116 cells assessed as S phase at 1 uM incubated for 48 hrs by propidium iodide based flow cytometry analysis (reference value: 7.8 %). In kind it is functional.
Assay [14] deals with HCT-116. In words: Induction of cell cycle arrest in human HCT-116 cells assessed as G0/G1 phase at 2.5 uM incubated for 48 hrs by propidium iodide based flow cytometry analysis (reference value: 28.2 %). In kind it is functional.
Assay [15] has as its system HCT-116. The experiment in a line: Induction of cell cycle arrest in human HCT-116 cells assessed as sub-G1 phase at 2.5 uM incubated for 48 hrs by propidium iodide based flow cytometry analysis (reference value: 2.1 %). In kind it is functional.
In assay [16] the test system is HCT-116. The experiment in a line: Induction of cell cycle arrest in human HCT-116 cells assessed as sub-G1 phase at 0.5 uM incubated for 48 hrs by propidium iodide based flow cytometry analysis (reference value: 2.1 %). The assay is classed as functional.
The subject of the next assay is MDA-MB-231. The experiment in a line: Cytotoxicity against human MDA-MB-231 cells assessed as reduction in cell viability incubated for 48 hrs by MTT assay. In kind it is functional, cell-based. The note with it: MDA-MB-231, 48 h. The gist of the method: (§1)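 Cancer cell lines were exposed to drug for 48 h, and the 50% inhibitory concentration was determined. Values are averages of three individual experiments. A549, HCT-116, BT-474 and MDA-MB-231 are human lines; B16F10 is a murine melanoma line.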
On the technique in general: Tetrazolium assays rely on reduction of a dye to a coloured formazan, in cell work by metabolically active cells.

For a further assay, the system named is BT-474. The experiment in a line: Cytotoxicity against human BT-474 cells assessed as reduction in cell viability incubated for 48 hrs by MTT assay. The assay is classed as functional, cell-based. The note with it: BT-474, 48 h. Summed up:
as §1

With `O=C(/C=C\Nc1ccc(Cl)cc1)c1nc(-c2ccc(F)cc2)n2ccccc12`, in the assay with HCT-116 [1], the viability at 2.5 µM came out at 77.4%. Besides, the Activity in the assay with HCT-116 [2] was 13.5%; in the assay with HCT-116 [3], 20.53%; in the assay with HCT-116 [4], 20.68%; in the assay on HCT-116 [5], 78.07%; with HCT-116 [6], 76.3%; in the assay on HCT-116 [11] it was “Dose-dependent effect”. The Activity amounted to 15% in the assay with HCT-116 [12]; 9.7% in the assay with HCT-116 [13]; 41.9% with HCT-116 [14]; 1.6% in the assay on HCT-116 [15]; 1.2% in the assay on HCT-116 [16]. For the same compound, the result in the assay with HCT-116 [7], in the assay on HCT-116 [8] and in the assay on HCT-116 [9] was Active. The inhibition entry with HCT-116 [10] was “Dose-dependent effect”. Besides, the IC50 in the assay on MDA-MB-231 worked out at 4.25 µM; with BT-474 it was 7.03 µM.

The term IC50 denotes the concentration that inhibits the measured activity by half.

(Values after ChEMBL document CHEMBL4665711, “Synthesis of (Z)-3-(arylamino)-1-(3-phenylimidazo[1,5-a]pyridin-1-yl)prop-2-en-1-ones as potential cytotoxic agents” (Bioorg Med Chem Lett, 2020).)
